Laboratory results published in BindingDB's records for PubMed 36228194 (University of Bayreuth, 2022).

Molecular target: T1, NAD-dependent protein deacetylase sirtuin-3, mitochondrial (Homo sapiens, UniProt Q9NTG7)
T1 sequence (Q9NTG7 whole entry): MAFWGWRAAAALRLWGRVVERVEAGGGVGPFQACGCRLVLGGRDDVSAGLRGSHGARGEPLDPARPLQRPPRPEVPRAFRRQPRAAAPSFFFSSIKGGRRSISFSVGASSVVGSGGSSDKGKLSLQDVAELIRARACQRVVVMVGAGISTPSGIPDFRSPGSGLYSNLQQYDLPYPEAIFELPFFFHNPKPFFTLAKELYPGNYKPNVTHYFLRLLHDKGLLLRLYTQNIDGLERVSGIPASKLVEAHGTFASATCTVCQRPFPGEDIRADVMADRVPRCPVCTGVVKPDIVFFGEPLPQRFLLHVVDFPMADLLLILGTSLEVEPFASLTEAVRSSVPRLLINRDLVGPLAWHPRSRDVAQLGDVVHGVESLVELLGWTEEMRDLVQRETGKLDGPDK
Experiment: Activation of N-terminal his-tagged human SIRT3 (114 to 380 residues) expressed in Escherichia coli in presence of NAD+ by Mass spectrometry assay
Method in brief: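 Mass-spectrometric deacetylation assay using coupled-assay components (1.5 µM Sirt3, 50 µM peptide, 100 µM NAD+, compound 100 µM) in 50 mM Na-phosphate pH 7.8 plus 0.05 µg/µL PNCA to remove nicotinamide; product and substrate peptides quantified.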

`CCOC(=O)C1=CN(C(=O)c2cc(OC)c(OC)c(OC)c2)C=C(C(=O)OCC)C1c1ccccc1` was tested. Which EC50 did it give?
Its EC50 is 100 µM.
